Data reported in ChEMBL document CHEMBL2150854, “Macrocyclic Hedgehog Pathway Inhibitors: Optimization of Cellular Activity and Mode of Action Studies” (ACS Med Chem Lett, 2012).
Activity calls are given as the source filed them. The calls are words filed in the database; no cut-off is given here.

Key:
[1] = biological target: Protein smoothened (Mus musculus) (UniProt P56726); test: Inhibition of Smo in mouse C3H10T1/2 cells assessed as inhibition of human Shh-induced cell differentiation after 48 hrs by alkaline phosphatase reporter assay relative to cyclopamine; type: cell-based; settings: C3H 10T1/2
How it was run: (§1)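 Murine mesenchymal C3H10T1/2 cells were induced to differentiate with Shh protein. Differentiation was read as alkaline phosphatase expression, quantified with fluorescent substrates. Uninduced cells served as baseline. IC50 was taken from dose–response curves.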

[2] = biological target: Protein smoothened (Mus musculus) (UniProt P56726); test: Inhibition of Smo in mouse Ptch-deficient MEF cells assessed as inhibition of Shh-induced Gli-responsive betagalactosidase activity after 30 hrs by BetaGLo assay in presence of SAG; type: cell-based
How it was run: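 Ptch-/- MEF β-gal reporter cells were given an inhibitor dose range together with 20 nM SAG. β-Gal activity was read, with untreated cells and 100 nM KAAD-cyclopamine-treated cells as reference levels.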

[3] = biological target: Protein smoothened (Mus musculus) (UniProt P56726); test: Ratio of IC50 for Smo in mouse C3H10T1/2 cells assessed as inhibition of human Shh-induced Gli1 transcriptional activity in presence of SAG to IC50 for Smo in mouse C3H10T1/2 cells assessed as inhibition of human Shh-induced Gli1 transcriptional activity; type: cell-based; settings: C3H 10T1/2
[4] = biological target: Protein smoothened (Mus musculus) (UniProt P56726); settings: C3H 10T1/2, at 103 to 25000 nM
[5] = biological target: Protein smoothened (Mus musculus) (UniProt P56726); test: Inhibition of Smo in mouse Ptch-deficient MEF cells assessed as inhibition of Shh-induced Gli1 transcriptional activity in presence of SAG; type: cell-based
[6] = biological target: Protein smoothened (Mus musculus) (UniProt P56726); test: Inhibition of Smo in mouse C3H10T1/2 cells assessed as inhibition of human Shh-induced Gli1 transcriptional activity after 48 hrs by RT-PCR analysis in presence of SAG; type: cell-based; settings: C3H 10T1/2
Protein smoothened [7] = biological target: T1, Protein smoothened (Mus musculus, UniProt P56726); test: Inhibition of Smo in mouse Ptch-deficient MEF cells assessed as inhibition of Shh-induced Gli-responsive betagalactosidase activity after 30 hrs by BetaGLo assay; type: cell-based
[8] = biological target: Protein smoothened (Mus musculus) (UniProt P56726); test: Competitive inhibition of Smo in mouse C3H10T1/2 cells assessed as inhibition of purmorphamine-induced Gli1 transcriptional activity at 309 to 25000 nM by qPCR analysis; type: cell-based; settings: C3H 10T1/2
Protein smoothened [9] = biological target: T1, Protein smoothened; test: Inhibition of Smo in mouse Ptch-deficient MEF cells assessed as inhibition of Shh-induced Gli1 transcriptional activity; type: cell-based
[10] = biological target: Protein smoothened (Mus musculus) (UniProt P56726); test: Competitive inhibition of Smo in mouse C3H10T1/2 cells assessed as inhibition of purmorphamine-induced Gli1 transcriptional activity at 103 to 25000 nM by qPCR analysis; type: cell-based; settings: C3H 10T1/2
[11] = biological target: Protein smoothened (Mus musculus) (UniProt P56726); test: Inhibition of Smo in mouse C3H10T1/2 cells assessed as inhibition of human Shh-induced Gli1 transcriptional activity after 48 hrs by RT-PCR analysis relative to cyclopamine; type: cell-based; settings: C3H 10T1/2
Protein smoothened [12] = biological target: T1, Protein smoothened; test: Inhibition of Smo in mouse C3H10T1/2 cells assessed as inhibition of human Shh-induced Gli1 transcriptional activity after 48 hrs by RT-PCR analysis; type: cell-based, C3H 10T1/2
How it was run: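 Murine mesenchymal C3H10T1/2 cells were activated with Shh protein and exposed to inhibitor. Gli1 mRNA was quantified by real-time qPCR, normalised to Actb as internal control, and IC50 was taken from dose–response curves.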

[13] = biological target: Protein smoothened (Mus musculus) (UniProt P56726); settings: C3H 10T1/2, 55.5 to 4500 nM
C3H 10T1/2 [14] = test: Effect on purmorphamine-induced Gli1 transcription in mouse C3H10T1/2 cells at 55.5 to 4500 nM by qPCR analysis; type: functional, cell-based
[15] = biological target: Sonic hedgehog protein (Homo sapiens) (UniProt Q15465); test: Inhibition of human Shh-induced mouse C3H10T1/2 cell differentiation after 48 hrs by alkaline phosphatase reporter assay relative to cyclopamine; settings: C3H 10T1/2; how it was run: as §1
C3H 10T1/2 [16] = test: Effect on SAG-induced Gli1 transcription in mouse C3H10T1/2 cells at 103 to 25000 nM by qPCR analysis; type: functional, cell-based
How it was run: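 Double-titration (Schild-type) design in murine mesenchymal C3H10T1/2 cells. Gli1 expression is induced by a series of SAG concentrations, each combined with several inhibitor concentrations. Gli1 mRNA is quantified by real-time qPCR with Actb as internal control. SAG dose–response curves are compared across inhibitor levels for shifts and for the maximal induction.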

C3H 10T1/2 [17] = test: Effect on purmorphamine-induced Gli1 transcription in mouse C3H10T1/2 cells at 103 to 25000 nM by qPCR analysis; type: functional, cell-based

Sequence of Protein smoothened (Mus musculus) (P56726 whole entry): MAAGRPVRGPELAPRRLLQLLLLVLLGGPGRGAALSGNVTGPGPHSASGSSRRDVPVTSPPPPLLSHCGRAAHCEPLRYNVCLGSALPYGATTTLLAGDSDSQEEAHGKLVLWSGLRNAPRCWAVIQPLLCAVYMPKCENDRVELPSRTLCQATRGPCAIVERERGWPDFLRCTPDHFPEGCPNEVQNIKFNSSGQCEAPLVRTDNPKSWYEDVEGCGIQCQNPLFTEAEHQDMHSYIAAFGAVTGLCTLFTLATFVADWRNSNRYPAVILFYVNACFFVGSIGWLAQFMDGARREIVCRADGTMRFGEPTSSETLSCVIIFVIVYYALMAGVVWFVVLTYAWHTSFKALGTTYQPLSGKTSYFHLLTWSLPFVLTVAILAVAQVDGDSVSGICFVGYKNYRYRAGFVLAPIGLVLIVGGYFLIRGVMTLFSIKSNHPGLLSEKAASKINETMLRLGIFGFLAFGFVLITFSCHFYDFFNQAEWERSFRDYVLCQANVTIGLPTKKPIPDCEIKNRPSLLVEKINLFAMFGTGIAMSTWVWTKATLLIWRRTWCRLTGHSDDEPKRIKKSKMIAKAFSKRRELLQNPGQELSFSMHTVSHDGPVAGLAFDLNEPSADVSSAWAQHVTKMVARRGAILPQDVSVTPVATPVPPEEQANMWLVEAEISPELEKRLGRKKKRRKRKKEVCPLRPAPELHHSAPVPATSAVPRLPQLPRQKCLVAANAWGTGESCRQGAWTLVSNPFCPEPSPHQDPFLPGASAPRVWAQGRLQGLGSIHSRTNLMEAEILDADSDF
T1 sequence (P56726 whole entry): as above
Sequence of Sonic hedgehog protein (Homo sapiens) (Q15465 24-197 limits assumed): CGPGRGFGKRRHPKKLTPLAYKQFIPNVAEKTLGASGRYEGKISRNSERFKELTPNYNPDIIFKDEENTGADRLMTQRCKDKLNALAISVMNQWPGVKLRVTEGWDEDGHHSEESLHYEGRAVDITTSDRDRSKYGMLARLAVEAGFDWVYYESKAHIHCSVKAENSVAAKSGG

O=C(CN1C/C=C/CCC(=O)N[C@H](c2ccccc2)COC1=O)NCc1ccc(Cl)cc1
Imax [1]: 47%

O=C(C[C@@H]1C/C=C/CCC(=O)N[C@H](Cc2ccccc2)COC1=O)NCc1ccc(Cl)cc1
inhibition [2]: inactive
Ratio IC50 [3]: 18
inhibition [4]: Active
Imax [1]: 90%
inhibition [5]: inactive
inhibition [6]: inactive
IC50 (Protein smoothened [7]): 8.1 µM
inhibition [8]: Active
IC50 (Protein smoothened [9]): 8.8 µM

O=C(C[C@@H]1C/C=C/CCC(=O)O[C@H](c2ccccc2)CNC1=O)NCc1cccc(Cl)c1
Imax [1]: 50%

CC(C)N[C@H]1C/C=C/C[C@@H](CC(=O)NCc2ccc(Cl)cc2)C(=O)NC[C@@H](c2ccccc2)OC1=O
Imax [1]: 41%

O=C(C[C@@H]1C/C=C/CCC(=O)N[C@H](c2ccc(Cl)cc2)COC1=O)NCc1ccc(Cl)cc1
inhibition [2]: inactive
Ratio IC50 [3]: 32
inhibition [4]: Active
Imax [1]: 105%
inhibition [10]: Active
Imax [11]: 100%
inhibition [5]: inactive
IC50 (Protein smoothened [12]): 0.4 µM
inhibition [6]: inactive
IC50 (Protein smoothened [7]): 2 µM
IC50 (Protein smoothened [9]): 3.5 µM

CN1C[C@@H](c2ccccc2)OC(=O)CC/C=C/C[C@@H](Cc2ccc(Cl)cc2)C1=O
Imax [1]: 104%

CC1=C2C[C@H]3[C@@H](CC=C4C[C@@H](O)CC[C@@]43C)[C@@H]2CC[C@]12O[C@@H]1C[C@H](C)CN[C@H]1[C@H]2C
inhibition [2]: inactive
inhibition [5]: inactive
inhibition [6]: inactive
inhibition [13]: Active
Activity (C3H 10T1/2 [14]): inactive

CC(C)(C)OC(=O)C[C@@H]1C/C=C/CCC(=O)N[C@H](c2ccccc2)COC1=O
Imax [1]: 60%

O=C(C[C@@H]1C/C=C/CCC(=O)N[C@H](c2ccc(Cl)cn2)COC1=O)NCc1ccc(Cl)cc1
Imax [11]: 85%
IC50 (Protein smoothened [12]): 4.3 µM

O=C(C[C@@H]1C/C=C/CCC(=O)O[C@H](c2ccccc2)CNC1=O)NCCCC(F)(F)F
Imax [1]: 28%

O=C(C[C@@H]1C/C=C/CCC(=O)OC[C@@H]2CCCN2C1=O)NCc1ccc(Cl)cc1
Imax [1]: 77%

C[C@H]1C/C=C/C[C@@H](CC(=O)NCc2ccc(Cl)cc2)C(=O)OC[C@@H](c2ccccc2)NC1=O
Imax [1]: 78%

O=C(C[C@@H]1C/C=C/C[C@H](Cc2ccccc2)C(=O)N[C@H](c2ccccc2)COC1=O)NCc1ccc(Cl)cc1
Imax [1]: 106%

O=C(C[C@@H]1C/C=C/CCC(=O)N[C@H](C2CCCCC2)COC1=O)NCc1ccc(Cl)cc1
Imax [1]: 75%

O=C(C[C@@H]1C/C=C/CCC(=O)N[C@H](c2ccccc2)COC1=O)NCc1ccc(Cl)cc1
Imax [1]: 86%

C[C@H]1[C@@H](c2ccccc2)OC(=O)CC/C=C/C[C@@H](CC(=O)NCc2ccc(Cl)cc2)C(=O)N1C
Imax [1]: 78%

CCCC[C@@H]1COC(=O)[C@H](CC(=O)NCc2ccc(Cl)cc2)C/C=C/CCC(=O)N1
Imax [1]: 53%

C[C@H]1[C@@H](c2ccccc2)OC(=O)CCCCC[C@@H](CC(=O)NCc2ccc(Cl)cc2)C(=O)N1C
Imax [1]: 59%

O=C(C[C@@H]1C/C=C/CCC(=O)N[C@@H](c2ccccc2)COC1=O)NCc1ccc(Cl)cc1
Imax [1]: 95%

O=C(C[C@@H]1C/C=C/CCC(=O)N[C@H](c2ccc(F)cc2)COC1=O)NCc1ccc(Cl)cc1
Imax [1]: 90%

C[C@@H]1NC(=O)[C@H](CC(=O)NCc2ccc(Cl)cc2)C/C=C/CCC(=O)O[C@@H]1c1ccccc1
Imax [1]: 77%

O=C(C[C@@H]1C/C=C/CCC(=O)O[C@H](c2ccccc2)CNC1=O)NCc1ccc(Cl)cc1
Imax [15]: 47%
Activity (C3H 10T1/2 [16]): inactive
Activity (C3H 10T1/2 [17]): inactive

O=C(C[C@@H]1C/C=C/CCC(=O)N[C@@H]2c3ccccc3C[C@@H]2OC1=O)NCc1ccc(Cl)cc1
Imax [1]: 40%

C[C@H]1C/C=C\C[C@@H](CC(=O)NCc2ccc(Cl)cc2)C(=O)OC[C@@H](c2ccccc2)NC1=O
Imax [1]: 97%

CC(C)[C@@H]1COC(=O)[C@H](CC(=O)NCc2ccc(Cl)cc2)C/C=C/CCC(=O)N1
Imax [1]: 54%

C[C@H]1NC(=O)[C@H](CC(=O)NCc2ccc(Cl)cc2)C/C=C/CCC(=O)O[C@@H]1c1ccccc1
Imax [1]: 69%
